The values that follow come from ChEMBL document CHEMBL3352779, “Synthesis and biological evaluation of 4-aza-2,3-dihydropyridophenanthrolines as tubulin polymerization inhibitors” (Bioorg Med Chem Lett, 2014).

The nature of assay [1]: (§1) Antiproliferative activity against human MiaPaCa cells after 48 hrs by SRB assay. In kind it is functional. To be noted: MIA PaCa-2, 48 h. Summed up:
(§2)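 Sulforhodamine B growth assay run on MIAPACA, MCF-7 and HeLa human cancer lines, with etoposide and podophyllotoxin as positive controls. Potency expressed as GI₅₀.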

A further assay has as its system MCF7. Put plainly: Antiproliferative activity against human MCF7 cells after 48 hrs by SRB assay. In kind it is functional. Summed up: as §2
(In SRB staining, fixed cells bind dye roughly in proportion to their protein.)

Assay [2] relates to HeLa. Put plainly: Antiproliferative activity against human HeLa cells after 48 hrs by SRB assay. In kind it is functional. Summed up: as §2
A further assay relates to MiaPaCa. The description is as §1. In kind it is functional. Summed up: as §2
In the next assay the target is Tubulin (Bos taurus, UniProt Q6B856+Q862L2+Q862F3). Put plainly: Inhibition of bovine brain tubulin polymerization measured for 1 hr at 1 min intervals by fluorescence assay.
The test system of assay [3] is HeLa. Put plainly: Cell cycle arrest in human HeLa cells assessed as accumulation of cells at G2/M phase at 5 uM after 24 hrs by FACS analysis (Rvb =33.25 %). In kind it is functional. Background: Flow cytometry measures light scatter and fluorescence of single cells or particles in a stream.
In assay [4] the test system is HeLa. Put plainly: Disruption of microtubule network in human HeLa cells at 5 uM after 24 hrs by immunohistochemistry. In kind it is cell-based. The method, boiled down:
(§3)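 HeLa cells exposed to 5 µM for 24 h, then fixed and stained with anti-tubulin antibody, with DAPI counterstain. Merged tubulin/DAPI fluorescence images examined for microtubule network and nuclear condensation.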

The test system of assay [5] is HeLa. Put plainly: Mitotic arrest in human HeLa cells assessed as cell rounding at 5 uM after 24 hrs by immunohistochemistry. In kind it is functional, cell-based. Summed up: as §3
For assay [6], the target named is T1, Tubulin (Homo sapiens) (UniProt P68371+Q9H4B7+P0DPH7+P68366+Q13509+Q71U36+P04350+Q3ZCM7+P07437+P68363+Q9BQE3+Q6PEY2+Q13885+Q9BVA1+Q9BUF5). Put plainly: Inhibition of tubulin polymerization in human HeLa cells assessed as increase of tubulin soluble fraction at 5 uM after 24 hrs by immunoblot analysis. It is filed as cell-based. The method, boiled down:
(§4)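 HeLa cells treated at 5 µM for 24 h, then permeabilized. Soluble and polymerized tubulin fractions collected separately and analysed by immunoblotting, with DMSO-treated cells as control.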
(Immunoblotting shows a protein as a band on a membrane.)

Assay [7] has as its target T1, Tubulin (Homo sapiens). Put plainly: Induction of tubulin polymerization in human HeLa cells assessed as increase of tubulin polymerized fraction at 5 uM after 24 hrs by immunoblot analysis. In kind it is cell-based. The method, boiled down: as §4

Calls of active or inactive are those of the source. The rule behind the calls is not given here.

Usually GI50 stands for the concentration giving 50% growth inhibition. On to `Cc1cccc(C2C3=C(COC3=O)Nc3c2c2cccnc2c2ncccc32)c1O` (stereo not given), for which the 50% growth inhibitory concentration (GI50) in assay [1] came out at 500 nM; with MCF7 (MCF7, 48 h) it was 10300 nM; in the assay on HeLa [2], 200 nM.
Taken in the same sequence, the figures for `COc1ccc(C2C3=C(COC3=O)Nc3c2c2cccnc2c2ncccc32)c(O)c1` (stereo not given) were 9800 nM, 9700 nM and 7000 nM.
As for `COc1ccc(C2C3=C(COC3=O)Nc3c2c2cccnc2c2ncccc32)cc1` (stereo not given), the GI50 in assay [1] amounted to 3400 nM; with MCF7 (MCF7, 48 h), 4600 nM; in the assay with HeLa [2], 4200 nM.
Consider `O=C1OCC2=C1C(c1cc(F)c(F)c(F)c1)c1c(c3cccnc3c3ncccc13)N2` (stereo not given), for which the GI50 result in the assay on MiaPaCa and in the assay on MCF7 was “inactive” in each case. Further, the GI50 in the assay with HeLa [2] amounted to 2500 nM.
In general, IC50 refers to the concentration that gives 50% inhibition. Lower therefore signals higher potency. As to `O=C1OCC2=C1C(c1ccc(F)c(F)c1)c1c(c3cccnc3c3ncccc13)N2` (stereo not given), the GI50 in assay [1] is 500 nM; in the assay with MCF7 (MCF7, 48 h), < 10 nM; in the assay on HeLa [2], 30 nM. This compound also came in with an IC50 against Tubulin of 920 nM. Also, in the assay with HeLa [3], the Activity is recorded as 76.44%. Moreover, the result with HeLa [4] and in the assay with HeLa [5] was Active. In addition, at Tubulin (Homo sapiens) [6], the inhibition result is “Active”.
Regarding `COc1ccc(F)c(C2C3=C(COC3=O)Nc3c2c2cccnc2c2ncccc32)c1` (stereo not given), the GI50 in [1] was 20 nM; in the assay with MCF7 (MCF7, 48 h) it was 10 nM; with HeLa [2] it was < 10 nM. On Tubulin, this compound returned an IC50 of 830 nM. Besides, in the assay with HeLa [3], the Activity stood at 82.04%. In addition, the result with HeLa [4] and in the assay on HeLa [5] was Active. Also, the inhibition entry on Tubulin (Homo sapiens) [6] is “Active”.
For the compound `O=C1OCC2=C1C(c1cc(Br)ccc1O)c1c(c3cccnc3c3ncccc13)N2` (stereo not given), the GI50 was 5400 nM in [1]; 9200 nM in the assay on MCF7 (MCF7, 48 h); 1760 nM in the assay with HeLa [2].
Taken in the same sequence, the figures for `COc1ccc(C2C3=C(COC3=O)Nc3c2c2cccnc2c2ncccc32)c(OC)c1OC` (stereo not given) were 3700 nM, 8200 nM and 160 nM.
Turning to `Cc1ccc(O)c(C2C3=C(COC3=O)Nc3c2c2cccnc2c2ncccc32)c1` (stereo not given), the GI50 stood at 1900 nM in assay [1] and 600 nM in the assay with HeLa [2]. In addition, the GI50 result with MCF7 was “inactive”.
In the case of `O=C1OCC2=C1C(c1ccc(O)c(Cl)c1)c1c(c3cccnc3c3ncccc13)N2` (stereo not given), the GI50 in assay [1] is 900 nM; with MCF7 (MCF7, 48 h), 7700 nM; in the assay with HeLa [2], 300 nM.
In the same order, the values of `COc1cc(C2C3=C(COC3=O)Nc3c2c2cccnc2c2ncccc32)cc(OC)c1OC` (stereo not given) are 2800 nM, 1700 nM and 100 nM.
Taken in the same sequence, the figures for `O=C1OCC2=C1C(c1ccc(C(F)(F)F)cc1)c1c(c3cccnc3c3ncccc13)N2` (stereo not given) were 700 nM, 60 nM and 2600 nM.
Taken in the same sequence, the figures for `COc1ccc(C2C3=C(COC3=O)Nc3c2c2cccnc2c2ncccc32)cc1F` (stereo not given) were 1200 nM, 6400 nM and 800 nM.
On to `COc1ccc(C2C3=C(COC3=O)Nc3c2c2cccnc2c2ncccc32)cc1OC` (stereo not given), for which the GI50 in assay [1] is 5900 nM; in the assay with MCF7 (MCF7, 48 h) it was 4600 nM; in the assay with HeLa [2], 40 nM.
Regarding `CC(=O)O[C@H]1C(=O)[C@@]2(C)[C@H]([C@H](OC(=O)c3ccccc3)[C@]3(O)C[C@H](OC(=O)[C@H](O)[C@@H](NC(=O)c4ccccc4)c4ccccc4)C(C)=C1C3(C)C)[C@]1(OC(C)=O)CO[C@@H]1C[C@@H]2O`, on Tubulin (Homo sapiens) [7], the result was Active.
Turning to `O=C1OCC2=C1C(c1cccc(Cl)c1)c1c(c3cccnc3c3ncccc13)N2` (stereo not given), the GI50 in assay [1] turned out to be 13600 nM. Also, the GI50 result with MCF7 and in the assay with HeLa [2] was “inactive” in each case.
As to `O=C1OCC2=C1C(c1cc(Cl)ccc1O)c1c(c3cccnc3c3ncccc13)N2` (stereo not given), the GI50 entry in the assay on MiaPaCa and with MCF7 was “inactive” throughout. The compound also displayed a GI50 in the assay on HeLa [2] of 300 nM.
As for `COc1cc([C@@H]2c3cc4c(cc3[C@H](O)[C@H]3COC(=O)[C@H]23)OCO4)cc(OC)c1OC` [PODOFILOX], the GI50 came to 500 nM in assay [1]; 230 nM with MCF7 (MCF7, 48 h); 710 nM with HeLa [2]. Also, the inhibition entry on Tubulin (Homo sapiens) [6] was “Active”.
In the case of `O=C1OCC2=C1C(c1ccc(O)c(Br)c1)c1c(c3cccnc3c3ncccc13)N2` (stereo not given), the GI50 was 2000 nM in assay [1]; 7600 nM with MCF7 (MCF7, 48 h); < 10 nM in the assay on HeLa [2].
Turning to `COc1ccc(OC)c(C2C3=C(COC3=O)Nc3c2c2cccnc2c2ncccc32)c1` (stereo not given), the GI50 in assay [1] is 100 nM; with MCF7 (MCF7, 48 h) it was 8400 nM; with HeLa [2], < 10 nM. In addition, the IC50 at Tubulin amounted to 2000 nM. Besides, the Activity with HeLa [3] is 73.77%.
In the case of `O=C1OCC2=C1C(c1ccc(F)cc1)c1c(c3cccnc3c3ncccc13)N2` (stereo not given), the GI50 entry with MiaPaCa and in the assay with MCF7 was “inactive” each time. For the same compound, the GI50 in the assay with HeLa [2] was 150 nM.
On to `COc1cc([C@@H]2c3cc4c(cc3[C@@H](O[C@@H]3O[C@@H]5CO[C@@H](C)O[C@H]5[C@H](O)[C@H]3O)[C@H]3COC(=O)[C@H]23)OCO4)cc(OC)c1O` [ETOPOSIDE], for which the GI50 in assay [1] was 1300 nM; in the assay with MCF7 (MCF7, 48 h), 250 nM; in the assay with HeLa [2] it was 640 nM.
On to `COc1cc(C2C3=C(COC3=O)Nc3c2c2cccnc2c2ncccc32)cc(OC)c1O` (stereo not given), for which the GI50 came out at 100 nM in assay [1]; 2100 nM in the assay on MCF7 (MCF7, 48 h); 1700 nM with HeLa [2].
